Assay results collected from several papers.
Lines come from different studies, so protocols differ.
Cell line: HepG2
Effect on: cell growth or viability

With `O=C(c1ccc(Nc2ncc(Cl)c(-c3ccc(Cl)s3)n2)cc1)N1CCC(N2CCCC2)CC1` the CC50 was 5.1 µM (44 h).
The CC50 of `NCC(=O)CCC(=O)O` is reported as > 1000 µM (ATP luminescence).
With `CCCCCCCCCCCC(=O)Nc1nc(N)nc2c1ncn2[C@H]1CO[C@@H](CO)O1` the CC50 was > 100 µM.
`COC(=O)c1c(C)ncn1CC(c1c[nH]c2ccccc12)c1c[nH]c2ccccc12` gave a CC50 of > 20 µM (MTS; 24 h).
The CC50 of `N=C(N)NCc1ccc(NC(=O)c2ccc(C(=O)Nc3ccc(C4=CCN(C(=N)N)CC4)cc3)nc2)cc1` is reported as > 117 µM (MTS; 24 h).
The CC50 of `CC(=O)Nc1ccc(O)cc1` is reported as > 1000 µM (ATP luminescence).
`Cc1cc(Nc2ccc(S(F)(F)(F)(F)F)cc2)n2ncnc2n1` has a CC50 of > 50 µM.
For `C[C@@H]1[C@H](O)[C@@H](C)/C=C/C=C/C=C/C=C/C=C/C=C/C=C/[C@H](O[C@@H]2O[C@H](C)[C@@H](O)[C@H](N)[C@@H]2O)C[C@@H]2O[C@](O)(C[C@@H](O)C[C@@H](O)[C@H](O)CC[C@@H](O)C[C@@H](O)CC(=O)O[C@H]1C)C[C@H](O)[C@H]2C(=O)O`, the CC50 was 4.6 µM (MTS; 24 h).
For `CC(C)c1c(C(=O)Nc2ccccc2)c(-c2ccccc2)c(-c2ccc(F)cc2)n1CC[C@@H](O)C[C@@H](O)CC(=O)O`, the CC50 was ~100 µM (MTT; 24 h).
The CC50 of `N=C(N)N1CC=C(c2coc(C(=O)Nc3ccc(C4=CCN(C(=N)N)CC4)c(F)c3)c2)CC1` is reported as 129 µM (MTS; 24 h).
`COC(=O)c1c(C)ncn1CC(c1c[nH]c2ccc(C)cc12)c1c[nH]c2ccc(C)cc12` gave a CC50 of > 20 µM (MTS; 24 h).
`Cc1cnc(Nc2ccc(C(=O)N3CCC(N4CCCC4)CC3)cc2)nc1-c1ccc(Cl)s1` gave a CC50 of 10.5 µM (44 h).
`COc1ccc(NC(=O)N2CCCCN3[C@H](CN(C)S(C)(=O)=O)[C@H](c4ccc(C#Cc5ccccc5)cc4)[C@@H]3C2)cc1` has a CC50 of > 40 µM.
With `N=C(N)NCc1ccc(NC(=O)c2ccc(C(=O)Nc3cnc(C4=CCN(C(=N)N)CC4)cn3)cc2)cc1` the CC50 was 585 µM (MTS; 24 h).
For `COc1ccc(NC(=O)N2CCCCN3C[C@H](c4ccc(C#Cc5ccccc5)cc4)[C@@H]3C2)cc1`, the CC50 was 10 µM.
`CCOC(=O)c1cn(CC(c2cn(C)c3ccc(C)cc23)c2cn(C)c3ccc(C)cc23)c(C)c1C(=O)OC` has a CC50 of > 20 µM (MTS; 24 h).
